ChEMBL document CHEMBL1147781, “Design, synthesis and in vitro antimalarial activity of an acylhydrazone library” (Bioorg Med Chem Lett, 2006)

Key:
[1] = test system: MRC5; assay: Relative antimalarial activity to cytotoxicity as selectivity index (CC50/IC50); type: functional
[2] = test system: MRC5; assay: Cytotoxicity against human diploid embryonic lung MRC5 cells by colorimetric MTT assay; type: functional
In short: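 Human MRC5 cells were used, with the value reported as CC50 in µM. Results are given as the mean ± SD of two to three independent experiments.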

[3] = test system: Plasmodium falciparum; assay: Antimalarial activity against chloroquine-resistant Plasmodium falciparum FcB1; type: functional, organism-based
In short: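 P. falciparum FcB1 (chloroquine-resistant) growth inhibition; IC50 reported as mean ± SD of two to three independent experiments.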

[4] = test system: Plasmodium falciparum; assay: Growth inhibition of chloroquine-resistant Plasmodium falciparum FcB1 at 1 uM; type: functional

## CCN(CC)c1ccc(/C=N/NC(=O)c2ccccc2)c(O)c1
[1]
  Ratio CC50/IC50: 1
[2]
  CC50: 1.1 µM
[3]
  IC50: 1100 nM
[4]
  inhibition at 1 µM: 60%

## COc1ccc(C(=O)N/N=C/c2cc(C(C)(C)C)ccc2O)cc1
[2]
  CC50: > 100 µM
[3]
  IC50: 2300 nM
[4]
  inhibition at 1 µM: 53%

## Cc1ccc(O)c(/C=N/NC(=O)c2ccc(C(C)(C)C)cc2)c1
[1]
  Ratio CC50/IC50: 7.4
[2]
  CC50: 16.3 µM
[3]
  IC50: 2200 nM
[4]
  inhibition at 1 µM: 65%

## O=C(N/N=C/c1ccccc1O)c1ccc(O)cc1
[4]
  inhibition at 1 µM: 11%

## O=C(N/N=C/c1ccccc1O)c1ccc(Cl)cc1
[4]
  inhibition at 1 µM: 25%

## CC(C)(C)c1ccc(O)c(/C=N/NC(=O)c2cccs2)c1
[1]
  Ratio CC50/IC50: 7.5
[2]
  CC50: 12 µM
[3]
  IC50: 1600 nM
[4]
  inhibition at 1 µM: 52%

## O=C(N/N=C/c1ccccc1O)c1cccs1
[4]
  inhibition at 1 µM: 13%

## CC(C)(C)c1ccc(O)c(/C=N/NC(=O)c2ccc(Cl)cc2)c1
[1]
  Ratio CC50/IC50: 1
[2]
  CC50: 3.6 µM
[3]
  IC50: 2900 nM
[4]
  inhibition at 1 µM: 69%

## CCN(CC)c1ccc(/C=N/NC(=O)c2ccc(C(C)(C)C)cc2)c(O)c1
[1]
  Ratio CC50/IC50: 1
[2]
  CC50: 1.1 µM
[3]
  IC50: 900 nM
[4]
  inhibition at 1 µM: 73%

## O=C(Cc1ccccc1)N/N=C/c1ccccc1O
[4]
  inhibition at 1 µM: 27%

## CC(C)(C)c1ccc(O)c(/C=N/NC(=O)c2ccccc2)c1
[1]
  Ratio CC50/IC50: 2
[2]
  CC50: 2.6 µM
[3]
  IC50: 1300 nM
[4]
  inhibition at 1 µM: 59%

## Cc1ccc(O)c(/C=N/NC(=O)c2ccc(Cl)cc2)c1
[2]
  CC50: > 100 µM
[3]
  IC50: 1900 nM
[4]
  inhibition at 1 µM: 52%

## O=C(N/N=C/c1ccccc1O)c1ccccc1
[4]
  inhibition at 1 µM: 35%

## CC(C)(C)c1ccc(O)c(/C=N/NC(=O)c2ccc([N+](=O)[O-])cc2)c1
[1]
  Ratio CC50/IC50: 1
[2]
  CC50: 1.1 µM
[3]
  IC50: 1600 nM
[4]
  inhibition at 1 µM: 81%

## CC(C)(C)c1ccc(C(=O)N/N=C/c2cc(Br)ccc2O)cc1
[2]
  CC50: > 100 µM
[3]
  IC50: 1700 nM
[4]
  inhibition at 1 µM: 52%

## CCN(CC)c1ccc(/C=N/NC(=O)c2ccc([N+](=O)[O-])cc2)c(O)c1
[1]
  Ratio CC50/IC50: 2.5
[2]
  CC50: 2.5 µM
[3]
  IC50: 1000 nM
[4]
  inhibition at 1 µM: 69%

## CCN(CC)CCCC(C)Nc1ccnc2cc(Cl)ccc12 (centres undefined) [CHLOROQUINE]
[2]
  CC50: 50 µM

## O=C(N/N=C/c1ccccc1O)c1cccnc1 [N'-(2-HYDROXYBENZYLIDENE)NICOTINOHYDRAZIDE]
[4]
  inhibition at 1 µM: 26%

## O=C(N/N=C/c1ccccc1O)c1ccncc1 [SALINAZID]
[4]
  inhibition at 1 µM: 22%
